From ChEMBL document CHEMBL1125087, “Synthesis and biological activity of new HMG-CoA reductase inhibitors. 1. Lactones of pyridine- and pyrimidine-substituted 3,5-dihydroxy-6-heptenoic (-heptanoic) acids” (J Med Chem, 1990)
pIC50: −log10 of the molar value.

Columns and labels:
[1] = molecular target: T1, 3-hydroxy-3-methylglutaryl-coenzyme A reductase (Homo sapiens) (UniProt P04035); experiment: Relative inhibition of HMG-CoA reductase compared to Mevinolin.
T1 sequence (whole entry): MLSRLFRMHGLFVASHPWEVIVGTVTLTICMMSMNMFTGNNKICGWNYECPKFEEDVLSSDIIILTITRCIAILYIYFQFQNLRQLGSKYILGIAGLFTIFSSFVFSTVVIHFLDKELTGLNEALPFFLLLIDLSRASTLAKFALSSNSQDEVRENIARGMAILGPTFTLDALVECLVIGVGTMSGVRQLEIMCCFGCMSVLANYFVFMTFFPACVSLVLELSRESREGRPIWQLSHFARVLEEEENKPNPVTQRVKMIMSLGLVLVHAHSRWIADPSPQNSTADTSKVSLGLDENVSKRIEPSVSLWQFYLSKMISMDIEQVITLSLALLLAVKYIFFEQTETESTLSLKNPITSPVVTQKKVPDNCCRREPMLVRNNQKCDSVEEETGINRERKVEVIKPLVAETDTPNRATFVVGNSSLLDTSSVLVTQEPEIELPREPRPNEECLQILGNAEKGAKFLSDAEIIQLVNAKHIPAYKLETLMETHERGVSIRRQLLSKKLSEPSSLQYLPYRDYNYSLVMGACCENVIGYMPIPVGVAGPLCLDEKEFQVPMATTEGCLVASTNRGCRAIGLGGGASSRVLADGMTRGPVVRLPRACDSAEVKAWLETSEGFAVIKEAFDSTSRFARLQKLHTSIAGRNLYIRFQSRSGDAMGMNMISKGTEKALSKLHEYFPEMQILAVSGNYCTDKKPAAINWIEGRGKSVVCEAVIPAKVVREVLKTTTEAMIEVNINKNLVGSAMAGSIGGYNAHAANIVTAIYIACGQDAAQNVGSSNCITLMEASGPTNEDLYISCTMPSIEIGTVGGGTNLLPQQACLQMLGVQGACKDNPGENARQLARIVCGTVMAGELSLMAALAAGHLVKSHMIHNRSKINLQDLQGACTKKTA

[2] = molecular target: T2, 3-hydroxy-3-methylglutaryl-coenzyme A reductase (Rattus norvegicus, UniProt P51639); experiment: In vitro inhibition of rat liver HMG-CoA reductase
T2 sequence (P51639 whole entry): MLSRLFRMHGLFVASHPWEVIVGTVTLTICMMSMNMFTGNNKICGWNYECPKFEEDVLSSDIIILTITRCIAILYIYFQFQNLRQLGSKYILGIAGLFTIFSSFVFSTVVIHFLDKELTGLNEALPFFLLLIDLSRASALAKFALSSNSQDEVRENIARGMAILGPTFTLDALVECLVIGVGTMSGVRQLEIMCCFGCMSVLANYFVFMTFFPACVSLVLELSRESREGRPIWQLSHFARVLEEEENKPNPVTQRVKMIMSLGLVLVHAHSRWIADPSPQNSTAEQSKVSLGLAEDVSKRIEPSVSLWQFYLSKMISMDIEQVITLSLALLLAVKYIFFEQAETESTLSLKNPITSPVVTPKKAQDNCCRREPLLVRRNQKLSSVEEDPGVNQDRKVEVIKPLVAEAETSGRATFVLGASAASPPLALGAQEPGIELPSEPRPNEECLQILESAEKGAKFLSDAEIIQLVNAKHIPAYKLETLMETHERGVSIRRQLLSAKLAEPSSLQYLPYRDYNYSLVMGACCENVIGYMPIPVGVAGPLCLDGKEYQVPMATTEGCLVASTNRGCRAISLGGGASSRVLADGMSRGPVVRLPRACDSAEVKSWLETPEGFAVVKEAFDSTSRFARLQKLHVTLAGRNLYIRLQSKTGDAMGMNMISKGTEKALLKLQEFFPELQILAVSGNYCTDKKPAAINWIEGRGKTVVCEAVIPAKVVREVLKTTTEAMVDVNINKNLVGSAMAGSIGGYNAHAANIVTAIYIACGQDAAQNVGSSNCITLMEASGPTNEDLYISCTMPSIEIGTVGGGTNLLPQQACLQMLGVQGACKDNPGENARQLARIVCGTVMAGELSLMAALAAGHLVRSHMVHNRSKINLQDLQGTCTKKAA
How it was run: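 Partially purified soluble HMG-CoA reductase from rat liver microsomes. Medium: 6 mM Tris, 2.5 mM EDTA, 2.5 mM DTT, 50 mM NADP, 50 mM glucose 6-phosphate, glucose-6-phosphate dehydrogenase, and 0.91 mM HMG-CoA with [14C]HMG-CoA. Lactones were opened with 1 equiv KOH to potassium dihydroxy carboxylates and tested at multiple concentrations. Incubated at 37 °C for 20 min, then stopped with HClO4. Run in triplicate; IC50 read from a %-inhibition-versus-concentration plot.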

[3] = molecular target: T3, 3-hydroxy-3-methylglutaryl-coenzyme A reductase (Homo sapiens, UniProt P04035); experiment: Inhibition of cellular HMG-CoA reductase in cultures of human HEP G2 cells, determined by decreased incorporation of sodium [14C]acetate into cholesterol.; type: cell-based, HepG2
T3 sequence (P04035 whole entry): T1 sequence (whole entry)
How it was run: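 They were preincubated for 1 h with compound at three concentrations, or with solvent as control, then labeled with [14C]sodium acetate for 3 h. [3H]cholesterol served as internal standard. Cells were saponified, lipids extracted with chloroform/methanol 2:1, and cholesterol isolated by TLC. IC50 came from the treated/control [14C]cholesterol ratio plotted against concentration.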

Compound | Relative potency [1] | pIC50 [2] | pIC50 [3]
Cc1nc(-c2ccccc2)cc(-c2ccc(F)cc2)c1/C=C/[C@@H]1C[C@@H](O)CC(=O)O1 | 0.56 | 7.42 | 7.05
Cc1nc(C)c(/C=C/[C@@H]2C[C@@H](O)CC(=O)O2)c(-c2ccc(F)cc2)n1 |  | 6.30 | 
CC(C)c1nc(-c2ccccc2)cc(-c2ccc(F)cc2)c1CCC1C[C@@H](O)CC(=O)O1 (some centres undefined) | 0.14 | 7.72 | 6.43
O=C1C[C@H](O)C[C@@H](/C=C/c2c(-c3ccc(F)cc3)cc(-c3ccccc3)nc2C2CCCCC2)O1 | > 0.01 | 7.52 | < 5.30
Cc1nc(C)c(CCC2C[C@@H](O)CC(=O)O2)c(-c2ccc(F)cc2)n1 (some centres undefined) |  | 6.00 | 
Cc1cc(-c2ccc(F)cc2)c(/C=C\[C@@H]2C[C@@H](O)CC(=O)O2)c(C)n1 |  | < 6.00 | 
CC(C)c1cc(-c2ccccc2)nc(-c2ccc(F)cc2)c1/C=C/[C@@H]1C[C@@H](O)CC(=O)O1 | 5 | 8.40 | 8.00
COc1ccc(-c2cc(-c3ccccc3)nc(C(C)C)c2/C=C/[C@@H]2C[C@@H](O)CC(=O)O2)cc1 | 0.33 | 7.89 | 6.82
CC(C)c1nc(C(C)(C)C)cc(-c2ccc(F)cc2)c1/C=C/[C@@H]1C[C@@H](O)CC(=O)O1 | 2.5 | 9.00 | 7.70
CC(C)(C)c1nc(-c2ccccc2)cc(-c2ccc(F)cc2)c1/C=C/[C@@H]1C[C@@H](O)CC(=O)O1 |  | 7.74 | 
CC(C)c1cc(-c2ccc(F)cc2)c(/C=C/[C@@H]2C[C@@H](O)CC(=O)O2)c(C(C)C)n1 |  | 8.52 | 
Cc1cc(-c2ccc(Cl)cc2)c(/C=C/[C@@H]2C[C@@H](O)CC(=O)O2)c(C)n1 |  | 7.03 | 
CC(C)c1nc(-c2ccc(F)cc2)cc(-c2ccc(F)cc2)c1/C=C/[C@@H]1C[C@@H](O)CC(=O)O1 | 6.67 | 8.70 | 8.12
CCc1nc(-c2ccccc2)cc(-c2ccc(F)cc2)c1/C=C/[C@@H]1C[C@@H](O)CC(=O)O1 |  | 7.40 | 
Cc1cc(C)cc(-c2cc(-c3ccc(F)cc3)c(/C=C/[C@@H]3C[C@@H](O)CC(=O)O3)c(C(C)C)n2)c1 |  | 8.10 | 
CC(C)c1nc(C2CCCCC2)cc(-c2ccc(F)cc2)c1/C=C/[C@@H]1C[C@@H](O)CC(=O)O1 | 5.26 | 8.40 | 8.02
Cc1nc(C)c(/C=C\[C@@H]2C[C@@H](O)CC(=O)O2)c(-c2ccc(Cl)cc2)n1 |  | < 6.00 | 
Cc1ccc(C)c(-c2cc(-c3ccc(F)cc3)c(/C=C/[C@@H]3C[C@@H](O)CC(=O)O3)c(C(C)C)n2)c1 | 2.5 | 8.30 | 7.70
Cc1cc(-c2ccc(F)cc2)c(/C=C/[C@@H]2C[C@@H](O)CC(=O)O2)c(C(C)C)n1 | 1 | 8.05 | 7.30
CC(C)c1nc(-c2ccc(F)cc2)c(/C=C/[C@@H]2C[C@@H](O)CC(=O)O2)c(C(C)C)n1 | 10.4 | 8.52 | 8.32
CC(C)c1nc(C2CCCCC2)nc(-c2ccc(F)cc2)c1/C=C/[C@@H]1C[C@@H](O)CC(=O)O1 | 1.92 | 9.00 | 7.59
Cc1cc(-c2ccc(F)cc2)c(/C=C/[C@@H]2C[C@@H](O)CC(=O)O2)c(C)n1 | 0.03 | 6.59 | 5.70
CC(C)c1nc(-c2ccccc2)cc(-c2ccc(C(F)(F)F)cc2)c1/C=C/[C@@H]1C[C@@H](O)CC(=O)O1 |  | 7.44 | 
Cc1nc(C)c(/C=C/[C@@H]2C[C@@H](O)CC(=O)O2)c(-c2ccc(Cl)cc2)n1 |  | 6.22 | 
CC(C)c1nc(-c2ccccc2)nc(-c2ccc(F)cc2)c1/C=C/[C@@H]1C[C@@H](O)CC(=O)O1 | 10 | 8.52 | 8.30
CC[C@H](C)C(=O)O[C@H]1C[C@@H](C)C=C2C=C[C@H](C)[C@H](CC[C@@H]3C[C@@H](O)CC(=O)O3)[C@H]21 [LOVASTATIN] |  | 8.10 | 
CC(C)c1nc(-c2ccc(F)cc2)nc(-c2ccc(F)cc2)c1/C=C/[C@@H]1C[C@@H](O)CC(=O)O1 | 2.78 | 9.00 | 7.74
CC(C)c1nc(-c2ccccc2)cc(-c2ccc(F)cc2)c1/C=C/[C@@H]1C[C@@H](O)CC(=O)O1 [GLENVASTATIN] | 10 | 8.52 | 8.30
CCc1nc(-c2ccccc2)cc(-c2ccc(F)cc2)c1CCC1C[C@@H](O)CC(=O)O1 (some centres undefined) |  | 8.52 | 
Cc1nc(-c2ccccc2)cc(-c2ccc(F)cc2)c1/C=C\[C@@H]1C[C@@H](O)CC(=O)O1 | 0.08 | 7.00 | 5.30
